N-glyco inh: blocks N-linked glycosylation in D54 reporter cells; D54 ERlucT glycosylation luciferase reporter, 24 h; percent of 100 nM tunicamycin response; reporter increase, % at 12.5 µM; 0.23% of 360,000 active; AID 588692;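 active means mean luciferase reporter signal, scaled so untreated is 0 and the glycosylation-blocking control 100, at or above a set limit in every replicate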;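 further: luciferase carries N-glycosylation sites so blocking glycosylation raises the light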
Rtt109 HAT inh: blocks Candida albicans Rtt109/Vps75 acetyltransferase activity. AID 540336. 0.16% of 330,000 active. purified Rtt109/Vps75, ThioGlo CoA-SH fluorescence, 4 h. inhibition, % at 34.9 µM;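 active means inhibition of at least 50% in every replicate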
Target sequence (Q5AAJ8 whole entry, looked up): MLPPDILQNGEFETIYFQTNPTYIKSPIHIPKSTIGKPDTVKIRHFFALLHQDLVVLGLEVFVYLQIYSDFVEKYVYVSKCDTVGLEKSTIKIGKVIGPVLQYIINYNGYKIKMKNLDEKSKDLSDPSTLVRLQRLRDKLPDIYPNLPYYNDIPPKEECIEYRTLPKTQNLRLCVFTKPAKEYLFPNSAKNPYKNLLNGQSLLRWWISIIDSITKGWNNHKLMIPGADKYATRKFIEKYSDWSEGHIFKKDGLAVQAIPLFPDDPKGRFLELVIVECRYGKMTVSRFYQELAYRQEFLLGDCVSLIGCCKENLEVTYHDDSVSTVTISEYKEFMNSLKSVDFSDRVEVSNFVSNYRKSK
HIV Env fusion: HIV envelope-mediated fusion inhibition; HeLa-JRFL Env/CEM21 cell fusion, luciferase; inhibition, % at 12.3 µM; 1.1% of 360,000 active; AID 651610;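 active means mean replicate inhibition score of at least 50 and every replicate individually at or above 50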
Arr AP2 block: inhibitors of human beta-arrestin and AP2 interaction | inhibition, % at 10 µM | FITC-arrestin peptide / GST-AP2 beads, flow cytometry; AP2 beta2 appendage carries R879A mutation | 0.31% of 340,000 active;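 active means inhibition above a set limit, near 3 SD of compounds lacking own fluorescence, cut at about 54% in these data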
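System: GST-AP2 R879A glutathione beads | Also added: FITC-arrestin peptide, 50 nM | Times: 12 min plus 1 h, RT | Signal: Bead flow cytometry, FITC channel | Buffer or medium: PBS with 0.05% Tween 20 and 0.1% BSA | Read-out basis: Percent drop in bead-associated FITC signal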
PAX8 reporter: inhibitors of PAX8 transcriptional activity in RMG-I cells; RMG-I TPO-luciferase reporter, SteadyGlo, 24 h; inhibition, % at 12.6 µM; 1.2% of 360,000 active;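 active means mean replicate inhibition at least 60% with every replicate also reaching 60%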;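 further: luciferase light reporting Pax8 driven TPO promoter activity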
PfHsp90 set2: growth inhibition of yeast expressing Plasmodium Hsp90 | inhibition, % at 9.4 µM | 0.32% of 310,000 active | S. cerevisiae expressing PfHsp90, BacTiter-Glo ATP, 48 h; yeast lacking PDR1 and PDR3 efflux regulators;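 active means every replicate shows inhibition above about 80%, whatever the replicate mean, limit read from the data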
Numbers stand for hits. Most compounds without a hit are left out; they make up all but 2.3% or so of the library.

CSc1nc2nccc(/C=C\c3ccccc3)n2n1 was read as N-glyco inh inactive, Rtt109 HAT inh inactive, HIV Env fusion inactive, Arr AP2 block inactive, PAX8 reporter 63 and PfHsp90 set2 inactive.
For CCCNC(=O)N1C[C@@H]2[C@H](c3ccccc31)[C@@H](CO)N2C(=O)NCCC the results were PAX8 reporter inactive.
Screening O=C(C[C@H]1CC[C@H]2[C@@H](COC[C@@H](O)CN2Cc2ccc3c(c2)OCO3)O1)Nc1ccc(-c2ccccc2)cc1 returned HIV Env fusion inconclusive and PAX8 reporter 87.
Screening O=C(/C(=C/c1ccc(Cl)cc1)c1nc2ccccc2[nH]1)c1ccccc1 returned N-glyco inh inactive, Rtt109 HAT inh inactive, HIV Env fusion inactive, Arr AP2 block inactive and PfHsp90 set2 98.
`COC(=O)N/N=C/c1cccs1` gave N-glyco inh inactive, Rtt109 HAT inh inactive, HIV Env fusion inactive, Arr AP2 block inactive, PAX8 reporter inactive and PfHsp90 set2 inactive.
COc1ccc(C(C(=O)NC2CCCC2)N(C(=O)c2ccoc2C)c2ccc(C)cc2)cc1 (centres undefined) was read as N-glyco inh inactive, Rtt109 HAT inh inactive, HIV Env fusion 90, Arr AP2 block inactive and PfHsp90 set2 inactive.
Screening COc1ccc(S(=O)(=O)Nc2ccc3c(c2)C(=O)N(C)C[C@@H](OC)[C@@H](C)CN[C@H](C)CO3)cc1 returned HIV Env fusion inactive and PAX8 reporter inactive.
O=C(N[C@@H]1CC[C@@H](CCNS(=O)(=O)c2ccc(F)cc2)O[C@@H]1CO)c1cccnc1 was read as HIV Env fusion inactive and PAX8 reporter inactive.
O=C1Nc2ccc(Br)cc2/C1=C/C(=O)c1ccccc1 was read as N-glyco inh inactive, Rtt109 HAT inh inactive, HIV Env fusion inactive, Arr AP2 block inactive, PAX8 reporter inactive and PfHsp90 set2 106.
For CCC(=O)Nc1ccc2c(c1)OC[C@@H](C)N(C(=O)CN(C)C)C[C@@H](C)[C@H](OC)CN(C)C2=O the results were HIV Env fusion inactive and PAX8 reporter inactive.
For CCN1CCN(Cc2ccc(NC(=O)c3ccc(C)c(NC(=O)c4ccc5n[nH]nc5c4)c3)cc2C(F)(F)F)CC1 the results were N-glyco inh inactive, Rtt109 HAT inh inactive, HIV Env fusion inactive, Arr AP2 block inactive, PAX8 reporter inactive and PfHsp90 set2 inactive.
For Cc1noc(C)c1NC(=O)N(C)C[C@@H]1Oc2ccc(NC(=O)C3CC3)cc2CC(=O)N([C@H](C)CO)C[C@H]1C the results were HIV Env fusion inactive.
Screening Nc1nnn(CC(=O)N/N=C/c2cccc3ccccc23)n1 returned N-glyco inh inactive, Rtt109 HAT inh inactive, Arr AP2 block inactive and PfHsp90 set2 inactive.
For Cc1[nH]nc(-c2cccnc2)c1N=NN(C)C the results were N-glyco inh inactive, Rtt109 HAT inh inactive, HIV Env fusion inactive, Arr AP2 block inactive, PAX8 reporter 70.8 and PfHsp90 set2 inactive.
C[C@H](CO)N1C[C@H](C)[C@H](CN(C)S(=O)(=O)c2cccs2)Oc2ncc(-c3ccc(F)cc3)cc2C1=O was read as HIV Env fusion inactive.
For Cc1ccc([N+](=O)[O-])cc1NC(=O)C(Sc1ccccc1)c1ccccc1 (centres undefined) the results were N-glyco inh inactive, Rtt109 HAT inh inactive, HIV Env fusion 66.9, Arr AP2 block inactive, PAX8 reporter inactive and PfHsp90 set2 inactive.
For COc1ccc(CNC(=O)C[C@H]2C=C[C@H](NS(=O)(=O)c3cccc(OC)c3)[C@@H](CO)O2)cc1 the results were HIV Env fusion inactive.
`CC(=O)Nc1ccc(NC(=O)COc2ccc(-c3ccc(C#N)cc3)cc2)cc1` gave N-glyco inh inactive, Rtt109 HAT inh inactive, HIV Env fusion inactive, Arr AP2 block inactive, PAX8 reporter inactive and PfHsp90 set2 inactive.
Screening COc1ccc(N/C=C/C(=O)c2cc(OC)c(OC)c(OC)c2)cc1 returned N-glyco inh 38, Rtt109 HAT inh inactive, HIV Env fusion inactive, Arr AP2 block inactive, PAX8 reporter inactive and PfHsp90 set2 inactive.
Screening COc1ccc(CN(C)C(=O)c2ccc(OCC(=O)Nc3cccc(C(F)(F)F)c3)c(OC)c2)c(OC)c1 returned N-glyco inh inactive, Rtt109 HAT inh inactive, HIV Env fusion 75.7, Arr AP2 block inactive, PAX8 reporter inactive and PfHsp90 set2 inactive.
For O=c1[nH]c2ccccc2c(O)c1O the results were N-glyco inh inactive, Rtt109 HAT inh 175.7, Arr AP2 block inactive and PfHsp90 set2 inactive.
Screening O=S(=O)(c1cccc2cccnc12)N1CCc2ccccc21 returned N-glyco inh inactive, Rtt109 HAT inh inactive, Arr AP2 block inactive and PfHsp90 set2 inactive.
For O=C(C[C@@H]1C[C@H]2c3cc(NS(=O)(=O)c4ccc(F)cc4)ccc3O[C@H]2[C@@H](CO)O1)NCc1ccc(-c2ccccc2)cc1 the results were HIV Env fusion inactive and PAX8 reporter 73.
Cn1c(-c2ccc(Cl)cc2)ccc(C#N)c1=O was read as N-glyco inh inactive, Rtt109 HAT inh inactive, HIV Env fusion 75 and Arr AP2 block inactive.
COc1ccc(-c2cc(NC=O)c3ncc(-c4ccc(OC)c(OC)c4)n3c2)c(OC)c1 was read as N-glyco inh inactive, HIV Env fusion inactive and PAX8 reporter 82.9.
CCOC(=O)C1=C(C(=O)OCC)C2N(Cc3ccc(C(F)(F)F)cc3)c3ccccc3[C@@]23C[C@@H](C(=O)OC)N(S(=O)(=O)c2cccs2)C3=N1 (some centres undefined) was read as HIV Env fusion inconclusive and PAX8 reporter inactive.
C[C@@H]1CN([C@H](C)CO)C(=O)Cc2cc(NC(=O)Nc3cccc4ccccc34)ccc2O[C@@H]1CN(C)S(=O)(=O)c1cccs1 was read as HIV Env fusion inconclusive and PAX8 reporter inactive.
COc1ccc(S(=O)(=O)Nc2ccc3c(c2)C(=O)N([C@@H](C)CO)C[C@H](C)[C@@H](CN(C)S(=O)(=O)c2ccc(Cl)cc2)OCCCC[C@@H](C)O3)cc1 was read as HIV Env fusion inactive and PAX8 reporter 67.5.
Screening CCCNC(=O)N[C@H]1C=C[C@@H](CC(=O)NC2CCCCC2)O[C@@H]1CO returned HIV Env fusion inactive and PAX8 reporter inactive.
For Cc1ccc(S(=O)(=O)N(C)C[C@H]2Oc3ccc(NS(=O)(=O)c4ccccc4)cc3CC(=O)N([C@H](C)CO)C[C@@H]2C)cc1 the results were HIV Env fusion inactive and PAX8 reporter inactive.
`CO[C@H]1CC[C@H]2CCN(C)C(=O)C[C@@H](c3ccccc3)CN(C)C(=O)c3cc(C#N)ccc3OC[C@@H]1O2` gave HIV Env fusion inactive and PAX8 reporter inactive.

Assay outcomes: PubChem BioAssay, several laboratories
